The text below walks through data of ChEMBL document CHEMBL4513216, “Probing the Open Global Health Chemical Diversity Library for Multistage-Active Starting Points for Next-Generation Antimalarials” (ACS Infect Dis, 2020).

This series in a line: Toxicity liver stage against HepG2, at 10uM. It counts as cell-based. The arrangement: test concentration 10 uM, cell line HepG2-A16-CD81EGFP. The following applies: human, HepG2-A16-CD81EGFP cells; read-out: INHIBITION
In a few lines:
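Uninfected HepG2-A16-CD81EGFP cells, 3 × 10^3 per well, 1536-well, plated on prespotted compound at 10 μM final, parasite-free screening media added to match infected plates; puromycin 10 μM positive, DMSO 0.5% negative; run in parallel with 48 h PbLuc assay at 37 °C, 5% CO2; viability by CellTiter-Glo luminescence, normalized to controls.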
With `Oc1nnc(-c2cccs2)c2sc(N3CCCC3)nc12`, the cytotoxicity at 10 µM is -2.73%.
The same measure for `Cc1cc(C(=O)N2CCC(n3nc(C)cc3C)C2)c2ccc(F)cc2n1` (configuration not stated): -5.08%.
In the case of `COc1ccc(C(CNC(=O)c2c(C)noc2C)N(C)C)cc1` (configuration not stated), the cytotoxicity at 10 µM is -13.1%.
For `OC(COCc1cccs1)CN1CCC(c2ccn[nH]2)CC1` (configuration not stated) the value was -2.66%; for `CCc1nnc2n1CCN(Cc1ncc(-c3ccc(Cl)cc3)o1)C2`, -9.66%; for `CC(CNC(=O)c1ccc(Cl)cc1F)N1CCCC1` (configuration not stated), -3.85%.
For the compound `FC(F)(F)CN1CCC(CCNc2ncccn2)CC1`, the cytotoxicity at 10 µM is -3.94%.
`COc1ccc(CNCC2CNc3cc(C)nn3C2)cn1` (configuration not stated): the cytotoxicity at 10 µM is -16.5%.
Take `CN(Cc1noc(C2CC2)n1)C1CCN(CCS(C)(=O)=O)C1` (configuration not stated): the cytotoxicity at 10 µM was -14.9%.
`CCOc1ncccc1C(=O)N1CCCC1c1c(C)nn(C)c1Cl` (configuration not stated): the cytotoxicity at 10 µM was determined as 0.534%.
For `CCOCCn1c(=O)[nH]c2cc(C(=O)N(C)Cc3nc(C)cs3)ccc21` the value was -10.6%; for `COCCN1CCC(CN(C)c2nc3c(s2)c(C)nn3C)CC1`, 0.992%.
For `Cc1oc(CN(C)C(=O)c2ccc(C(F)(F)F)cc2)cc1C(=O)O`, the cytotoxicity at 10 µM worked out at 9.08%.
As for `CCc1cc(N2CCCNCC2)n2nc(C)c(C)c2n1`, the cytotoxicity at 10 µM amounted to 4.46%.
For the compound `CN(C)c1cc(CNC(=O)c2cc(Cl)ccn2)ccn1`, the cytotoxicity at 10 µM was -15%.
For `CC(O)CN1CCC(CNCc2ccccc2Br)CC1` (configuration not stated) the value was -13.2%; for `COc1ccccc1CN1CC(O)CN(C(=O)OCC(C)C)CC1=O` (configuration not stated), -6.19%.
For the compound `CCCn1ncc(C(=O)NC2CCN(C3CCOCC3)CC2)c1C`, the cytotoxicity at 10 µM came to 5.66%.
For `Cc1cnn(CCNCc2ccc(S(C)(=O)=O)cc2)c1` the value was 7.55%; for `Cc1ncccc1OCC(=O)N1CCN[C@H]2CS(=O)(=O)C[C@H]21`, 13.1%; for `CCc1noc(C(C)N2CCC(N3CCCC3)CC2)n1` (configuration not stated), -7.77%.
For the compound `CC(C#N)CN(C)C(=O)CCNC(=O)OCC(F)(F)F` (configuration not stated), the cytotoxicity at 10 µM is 3.89%.
In the case of `Cc1cnn(CC2CCCCN2CCCS(=O)(=O)N(C)C)c1` (configuration not stated), the cytotoxicity at 10 µM was -5.1%.
For `Cc1nc[nH]c1CN1CCCC(CNC(=O)c2ccncn2)C1` (configuration not stated) the value was -0.334%; for `COCCN1CCC(Cc2cnc(-c3ccccc3C(=O)O)cn2)CC1`, -11.9%; for `Cc1occc1C(=O)N1CCn2c(COCC3CC3)cnc2C1C` (configuration not stated), 7.02%.
Turning to `Cc1cc(CN2C[C@@H]3COC[C@]3(COCC(=O)N(C)C)C2)no1`, the cytotoxicity at 10 µM was 1.44%.
For `CCC(NC(=O)c1ccoc1)c1ccccc1OCC(=O)N1CCCC1` (configuration not stated) the value was -4.31%; for `Cc1cccc(CN2C[C@@H]3[C@@H](C(=O)NCC(C)C)CCS(=O)(=O)[C@@H]3C2)c1`, -2.63%.
For `COc1ccc(C(=O)N2CC(=O)N(C3CCC3)CC(O)C2)c(OC)c1` (configuration not stated) the value was -0.373%; for `CC(C)(C)c1cc(CN2CCOCC(O)C2)n[nH]1` (configuration not stated), -3.89%; for `CCNC(=O)NCc1ccc(CN2CCCC(C)C2)cc1` (configuration not stated), -5.03%.
For `NC(=O)C1CCN(CC(=O)NCCn2cc(Cl)cn2)CC1`, the cytotoxicity at 10 µM is -50%.
Turning to `Cc1ccnc(C2CCN(C(=O)c3cnn(C)c3)C2)n1` (configuration not stated), the cytotoxicity at 10 µM was -15%.
For `O=C(Cc1ccon1)NC1CCCN(c2ccccc2F)C1=O` (configuration not stated) the value was -2.03%; for `O=C(CC1CCc2ccccc21)N1CCC(O)(c2cccnc2)CC1` (configuration not stated), 7.19%.
Turning to `Cc1cc(NC(=O)CN2CCN(C3CCCC3)C(=O)C2)nn1C`, the cytotoxicity at 10 µM came to 0.825%.
For `CN(Cc1cnn(C)c1)C(=O)NCc1nnc2n1CCC2` the value was -4.1%; for `CCCN(CC)c1cc(C2CCNCC2)nc(C)n1`, -7.33%.
The same measure for `O=C(Cc1cccc2ccccc12)N1CCC(Nc2cccnn2)CC1`: -17.1%; for `Cc1cc(S(=O)(=O)NCC[S+](C)[O-])c(F)cc1F` (configuration not stated): -4.23%; for `CCc1cnc(N2CCC3(CC(=O)N(Cc4csc(C)n4)C3)C2)nc1` (configuration not stated): -2.71%.
Turning to `CCn1c(C)cc(C(=O)N2C[C@@H](C(=O)O)[C@H](c3ccccc3C)C2)c1C`, the cytotoxicity at 10 µM is -7.71%.
For `CC(NC(=O)Nc1ccccc1CN1CCOCC1)c1nnc(N)s1` (configuration not stated) the value was 4.84%; for `Cc1cc(C)n(CC2CCCN2CCS(C)(=O)=O)n1` (configuration not stated), -3.95%.
The same measure for `Cc1ccccc1N1CCN(C(=O)c2cscn2)C(C)C1` (configuration not stated): 0.403%; for `CC(C)c1nc(CSc2nnc(C3CC3)n2CC(N)=O)no1`: -147%.
As to `Cn1cc(-c2ncnc3c2CCN(C(=O)N2CCOCC2)CC3)cn1`, the cytotoxicity at 10 µM was -11.3%.
For `CCC(CC)C(=O)N1CCN(C)c2ncccc2C1` the value was -3%; for `Cc1csc(N(C)C(=O)C2CC(=O)N(c3ccccc3F)C2)n1` (configuration not stated), 9.95%; for `C=Cn1ncc(CN2C[C@@H]3C[C@@H](O)CN3C[C@H]2Cc2ccccc2)c1C`, 4.08%.
The same measure for `Cn1cc(-c2cnc(N3CCOCC3)nc2)cc1C(=O)NCCO`: 7.15%.
The same measure for `Cn1ncc(C2CC(=O)NCc3nc4sccn4c32)c1C1CC1` (configuration not stated): -5.01%; for `O=c1[nH]c2c(c(=O)n1C1CCCCC1)CCC2NCc1ccccc1` (configuration not stated): -5.43%.
For the compound `COCCNc1cc(C)nn2cnnc12`, the cytotoxicity at 10 µM is -1.63%.
For `CCNC(=O)N1CC2=CC(C)(C)COc3ccc(OC)c(c32)C1` the value was 8.47%; for `OCC(CO)N1CCC(c2nccnc2Nc2cnccn2)CC1`, -10.5%.
Consider `Cc1noc(C2CCN(C(=O)CCCNc3ncccn3)CC2)n1`, for which the cytotoxicity at 10 µM was -6.69%.
The same measure for `CCOc1ccc(CN2CC[C@@H]3CC[C@H](C2)N3)cc1CO`: 5.99%.
Turning to `CN(C)C(=O)N1C[C@H](Oc2ccccn2)[C@H]2OCCC[C@H]21`, the cytotoxicity at 10 µM turned out to be 6.07%.
For `CC(C)C(=O)N1CCC(c2nc3c([nH]2)CCCNC3=O)CC1` the value was 1.74%.
The same measure for `COC(=O)c1ccc(C2CC(=O)Nc3c2cnn3C)cc1` (configuration not stated): -2.56%; for `COCc1cc(NCCc2ccccn2)n2nccc2n1`: -0.464%.
Consider `O=S(=O)(CCNCc1ccc2c(c1)CCO2)N1CCOCC1`, for which the cytotoxicity at 10 µM was -9.61%.
In the case of `Cc1cnn(CCNCc2ccc(OCc3noc(C)n3)cc2)c1`, the cytotoxicity at 10 µM turned out to be 1.33%.
Take `CC(=O)N1CCOC2(CCCN(C(=O)CCN3CCCCC3)C2)C1` (configuration not stated): the cytotoxicity at 10 µM was -2.51%.
The same measure for `Cc1ccc(C(=O)N2CCC3(CCN(C(=O)c4cccnc4)C3)CC2)o1`: 0.101%; for `CCn1ccnc1CN1CCCC(CO)(Cc2cccc(OC)c2)C1` (configuration not stated): 3.25%; for `COCc1nc(CNc2cccc(-c3ncon3)c2)cs1`: 1.22%.
As to `O=C(CCCC(=O)NCc1cccc(Br)c1)NCCN1CCCC1`, the cytotoxicity at 10 µM was -7.47%.
As for `O=C(NCC(F)F)N1CCC(n2ccc(C(F)(F)F)n2)CC1`, the cytotoxicity at 10 µM is -10.2%.
For the compound `Cc1cccc(CN2CCc3nnc(CN(C)C)n3CC2)n1`, the cytotoxicity at 10 µM was -1.54%.
For `CN(Cc1ccco1)C[C@H]1OC[C@@H]2CCN(Cc3ccccn3)C[C@@H]21`, the cytotoxicity at 10 µM is -3.22%.
`CN(CCN1CCN(c2ccccc2)CC1)C(=O)Nc1ccncc1`: the cytotoxicity at 10 µM worked out at 11.5%.
`Cc1ccccc1N1CCN(C(=O)c2cnc(N(C)C)nc2C)C(C)C1` (configuration not stated): the cytotoxicity at 10 µM was determined as 15.3%.
For `COc1ccccc1OC1CN(c2ccncc2)C1` the value was -2.76%; for `O=C(CCC1CCN(C(=O)c2cnco2)CC1)NCc1cccc(Cl)c1`, -8.48%; for `Cc1cc(C(=O)N2CCS(=O)(=O)CC2)c(C)o1`, -16.8%.
With `CCc1cnc(N2CC[C@@H]3CN(C(C)=O)CCO[C@@H]3C2)nc1`, the cytotoxicity at 10 µM came out at 9.1%.
Take `Cc1cc(C)n(CC2CCCN2CCCS(N)(=O)=O)n1` (configuration not stated): the cytotoxicity at 10 µM is -4.1%.
For `c1ccc(N2CCN(Cc3cnc(C4CCCCO4)nc3)CC2)cc1` (configuration not stated) the value was 0.59%; for `CN(CC(=O)N(C)C1CCCCC1)Cc1nc2ccccc2c(=O)[nH]1`, 2.26%; for `Cc1cc(NC(=O)NCCCSc2nncn2C)no1`, 0.0537%.
As to `CCC(=O)Nc1cccc(OCC(=O)N2C[C@H]3CC[C@H]2C3)c1`, the cytotoxicity at 10 µM is -2.18%.
For `CCOC(=O)N1CCN(C(=O)C(CC)n2cccn2)CC1` (configuration not stated) the value was -0.193%.
The same measure for `Cc1cnn(CC2CCCN2Cc2ncc(-c3ccccc3)o2)c1` (configuration not stated): -8.4%; for `C[C@@H]1CN(CC(C)(C)N2CCOCC2)CC[C@@]1(O)C1CCOCC1`: -1.71%.
For `CCc1nc(C2CCCN(C(=O)CCn3ccccc3=O)C2)no1` (configuration not stated), the cytotoxicity at 10 µM is -12.3%.
The same measure for `O=C(C1CCC1)N1CCC2(CCN(Cc3cccc(F)c3)CC2)CC1`: -4.29%; for `COCC1CCCN(C(=O)c2ccc(NC(=O)CC(C)C)c(C)c2)C1` (configuration not stated): -5.76%.
Turning to `Cc1cc(C)c(S(=O)(=O)NCCC(=O)NCc2ccoc2)c(C)c1`, the cytotoxicity at 10 µM amounted to 4.05%.
As to `CSCC[C@H](N)c1nnc(SCC(=O)Nc2ccc(Br)cc2)o1`, the cytotoxicity at 10 µM was -2.15%.
For `CCOc1ncccc1Cn1cc(-c2cncnc2)nn1` the value was 2.38%.
For `Cc1ccc(CN2CCC3(CC2)CCN(Cc2ccoc2)CC3)cc1` the value was 3.47%; for `O=C(CC1CC1)N1CCC2(COCc3cnc(-c4ccccc4)nc32)C1` (configuration not stated), 2.02%.
As for `COc1cccc(Cl)c1-c1cc(CN)ccc1F`, the cytotoxicity at 10 µM is -5.3%.
Turning to `CCNC(=O)CNCc1c(C(C)C)nn(C)c1N1CCOCC1`, the cytotoxicity at 10 µM is -6.45%.
